# From ChEMBL document CHEMBL4689842, “EUbOPEN Chemogenomics Library wave 1” (2021)
# Tested on: HEK-293T
# Assay: Multiplex assay against HEK293T;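 for Population Tubulin-Different-Phenotype (%): share of the cells with healthy nuclei that show this phenotype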
# Type: toxicity, cell-based
# Details: human
# Method in brief: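 Compound was added to live cells that had been stained at seeding with Hoechst33342, BioTracker Green Microtubule Cytoskeleton Dye, MitoTracker Red and Annexin V Alexa Fluor 680, and imaging followed on a CQ1 microscope at 37°C and 5% CO2. CellPathfinder machine-learning gating divided cells into Hoechst high-intensity objects or normal cells, normal cells into healthy, pyknosed or fragmented nuclei, and pyknosed cells into mitotic or apoptotic. Tubulin, mitochondrial-mass and membrane-permeability phenotypes are per cents of healthy-nucleus cells.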
# [1] = 12 h, 1 µM, compound concentration 1 uM, replicate 1
# [2] = 12 h, 1 µM, compound concentration 1 uM, replicate 2
# [3] = 12 h, 10 µM, compound concentration 10 uM, replicate 1
# [4] = 12 h, 10 µM, compound concentration 10 uM, replicate 2
# [5] = 24 h, 1 µM, compound concentration 1 uM, replicate 1
# [6] = 24 h, 1 µM, compound concentration 1 uM, replicate 2
# [7] = 24 h, 10 µM, compound concentration 10 uM, replicate 1
# [8] = 24 h, 10 µM, compound concentration 10 uM, replicate 2
# [9] = 48 h, 1 µM, compound concentration 1 uM, replicate 1
# [10] = 48 h, 1 µM, compound concentration 1 uM, replicate 2
# [11] = 48 h, 10 µM, compound concentration 10 uM, replicate 1
# [12] = 48 h, 10 µM, compound concentration 10 uM, replicate 2
structure (smiles),measurement,setting,value
CC(C)c1cc(Nc2nc(N3CCC[C@H](N)C3)ncc2C(N)=O)cc(C(C)C)n1,Population Apoptotic (%),[1],61%
same,Population Fragmented Nuclei (%),[1],9%
same,Population Healthy Nuclei (%),[1],30%
same,Population Hoechst High Intensity Objects (%),[1],11%
same,Population Membrane Permeable-Phenotype (%),[1],9%
same,Population Mitochondria Different-Phenotype (%),[1],95%
same,Population Mitotic Cells (%),[1],38%
same,Population Normal (%),[1],88%
same,Population Pyknosed Nuclei (%),[1],60%
same,Population Tubulin-Different-Phenotype (%),[1],100%
same,Total Cell Count,[1],225
same,Population Apoptotic (%),[2],52%
same,Population Fragmented Nuclei (%),[2],5%
same,Population Healthy Nuclei (%),[2],26%
same,Population Hoechst High Intensity Objects (%),[2],7%
same,Population Membrane Permeable-Phenotype (%),[2],8%
same,Population Mitochondria Different-Phenotype (%),[2],91%
same,Population Mitotic Cells (%),[2],47%
same,Population Normal (%),[2],92%
same,Population Pyknosed Nuclei (%),[2],68%
same,Population Tubulin-Different-Phenotype (%),[2],97%
same,Total Cell Count,[2],140
same,Population Apoptotic (%),[3],88%
same,Population Healthy Nuclei (%),[3],6%
same,Population Hoechst High Intensity Objects (%),[3],18%
same,Population Membrane Permeable-Phenotype (%),[3],0%
same,Population Mitochondria Different-Phenotype (%),[3],93%
same,Population Mitotic Cells (%),[3],11%
same,Population Normal (%),[3],81%
same,Population Pyknosed Nuclei (%),[3],86%
same,Population Tubulin-Different-Phenotype (%),[3],43%
same,Total Cell Count,[3],313
same,Population Apoptotic (%),[4],64%
same,Population Fragmented Nuclei (%),[4],7%
same,Population Healthy Nuclei (%),[4],5%
same,Population Hoechst High Intensity Objects (%),[4],5%
same,Population Membrane Permeable-Phenotype (%),[4],10%
same,Population Mitochondria Different-Phenotype (%),[4],90%
same,Population Mitotic Cells (%),[4],35%
same,Population Normal (%),[4],94%
same,Population Pyknosed Nuclei (%),[4],87%
same,Population Tubulin-Different-Phenotype (%),[4],40%
same,Total Cell Count,[4],206
same,Population Apoptotic (%),[5],65%
same,Population Fragmented Nuclei (%),[5],8%
same,Population Healthy Nuclei (%),[5],28%
same,Population Hoechst High Intensity Objects (%),[5],14%
same,Population Membrane Permeable-Phenotype (%),[5],5%
same,Population Mitochondria Different-Phenotype (%),[5],94%
same,Population Mitotic Cells (%),[5],34%
same,Population Normal (%),[5],85%
same,Population Pyknosed Nuclei (%),[5],63%
same,Population Tubulin-Different-Phenotype (%),[5],91%
same,Total Cell Count,[5],234
same,Population Apoptotic (%),[6],62%
same,Population Fragmented Nuclei (%),[6],9%
same,Population Healthy Nuclei (%),[6],40%
same,Population Hoechst High Intensity Objects (%),[6],5%
same,Population Membrane Permeable-Phenotype (%),[6],9%
same,Population Mitochondria Different-Phenotype (%),[6],89%
same,Population Mitotic Cells (%),[6],37%
same,Population Normal (%),[6],94%
same,Population Pyknosed Nuclei (%),[6],49%
same,Population Tubulin-Different-Phenotype (%),[6],96%
same,Total Cell Count,[6],170
same,Population Apoptotic (%),[7],90%
same,Population Fragmented Nuclei (%),[7],14%
same,Population Healthy Nuclei (%),[7],2%
same,Population Hoechst High Intensity Objects (%),[7],22%
same,Population Membrane Permeable-Phenotype (%),[7],0%
same,Population Mitochondria Different-Phenotype (%),[7],100%
same,Population Mitotic Cells (%),[7],9%
same,Population Normal (%),[7],77%
same,Population Pyknosed Nuclei (%),[7],82%
same,Population Tubulin-Different-Phenotype (%),[7],28%
same,Total Cell Count,[7],321
same,Population Apoptotic (%),[8],89%
same,Population Fragmented Nuclei (%),[8],11%
same,Population Healthy Nuclei (%),[8],15%
same,Population Hoechst High Intensity Objects (%),[8],8%
same,Population Membrane Permeable-Phenotype (%),[8],10%
same,Population Mitochondria Different-Phenotype (%),[8],40%
same,Population Mitotic Cells (%),[8],10%
same,Population Normal (%),[8],91%
same,Population Pyknosed Nuclei (%),[8],72%
same,Population Tubulin-Different-Phenotype (%),[8],70%
same,Total Cell Count,[8],206
same,Population Apoptotic (%),[9],72%
same,Population Fragmented Nuclei (%),[9],13%
same,Population Healthy Nuclei (%),[9],39%
same,Population Hoechst High Intensity Objects (%),[9],15%
same,Population Membrane Permeable-Phenotype (%),[9],2%
same,Population Mitochondria Different-Phenotype (%),[9],85%
same,Population Mitotic Cells (%),[9],27%
same,Population Normal (%),[9],84%
same,Population Pyknosed Nuclei (%),[9],46%
same,Population Tubulin-Different-Phenotype (%),[9],95%
same,Total Cell Count,[9],246
same,Population Apoptotic (%),[10],66%
same,Population Fragmented Nuclei (%),[10],7%
same,Population Healthy Nuclei (%),[10],55%
same,Population Hoechst High Intensity Objects (%),[10],7%
same,Population Membrane Permeable-Phenotype (%),[10],3%
same,Population Mitochondria Different-Phenotype (%),[10],81%
same,Population Mitotic Cells (%),[10],33%
same,Population Normal (%),[10],92%
same,Population Pyknosed Nuclei (%),[10],36%
same,Population Tubulin-Different-Phenotype (%),[10],96%
same,Total Cell Count,[10],213
same,Population Apoptotic (%),[11],71%
same,Population Fragmented Nuclei (%),[11],22%
same,Population Healthy Nuclei (%),[11],2%
same,Population Hoechst High Intensity Objects (%),[11],17%
same,Population Membrane Permeable-Phenotype (%),[11],0%
same,Population Mitochondria Different-Phenotype (%),[11],100%
same,Population Mitotic Cells (%),[11],28%
same,Population Normal (%),[11],82%
same,Population Pyknosed Nuclei (%),[11],74%
same,Population Tubulin-Different-Phenotype (%),[11],57%
same,Total Cell Count,[11],341
same,Population Apoptotic (%),[12],92%
same,Population Fragmented Nuclei (%),[12],23%
same,Population Healthy Nuclei (%),[12],26%
same,Population Hoechst High Intensity Objects (%),[12],7%
same,Population Membrane Permeable-Phenotype (%),[12],13%
same,Population Mitochondria Different-Phenotype (%),[12],64%
same,Population Mitotic Cells (%),[12],7%
same,Population Normal (%),[12],92%
same,Population Pyknosed Nuclei (%),[12],50%
same,Population Tubulin-Different-Phenotype (%),[12],91%
same,Total Cell Count,[12],182
same,Population Apoptotic (%),replicate 1,30%
same,Population Fragmented Nuclei (%),replicate 1,5%
same,Population Healthy Nuclei (%),replicate 1,23%
same,Population Hoechst High Intensity Objects (%),replicate 1,12%
same,Population Membrane Permeable-Phenotype (%),replicate 1,0%
same,Population Mitochondria Different-Phenotype (%),replicate 1,74%
same,Population Mitotic Cells (%),replicate 1,69%
same,Population Normal (%),replicate 1,87%
same,Population Pyknosed Nuclei (%),replicate 1,71%
same,Population Tubulin-Different-Phenotype (%),replicate 1,3%
